Measurements pooled from the literature.
Each line is one published result; the experiments were not run side by side.
Target: Calcium/calmodulin-dependent protein kinase type 1B (PNCK, Homo sapiens, UniProt Q6P2M8)

O=C(NCC1CCOCC1)c1n[nH]cc1NC(=O)c1c(F)cccc1F
remaining binding (binding; competition with immobilised ligand; 1 µM): 87%

C[C@@H]1CCN(c2nccc(-c3cnn4ncccc34)n2)C1
remaining binding (binding; 1 µM): 89%

Cc1cnc(Nc2ccc(C(=O)N3CCC(N4CCCC4)CC3)cc2)nc1-c1cc2ccccc2s1
remaining binding (binding; competition with immobilised ligand; 1 µM): 36%

CCCOc1ccc([C@H]2[C@H](C(=O)O)[C@@H](c3ccc4c(c3)OCO4)CN2CC(=O)Nc2c(CC)cccc2CC)cc1
remaining binding (cell-free assay; competition with immobilised ligand; 1 µM): 77%

O=C(c1ccc(Nc2nccc(-c3cc4ccccc4s3)n2)cc1)N1CCC(N2CCCC2)CC1
remaining binding (binding; competition with immobilised ligand; 1 µM): 47%

COc1cnc(Nc2cccc(S(N)(=O)=O)c2)nc1N1CCN(c2ccccc2)CC1
remaining binding (binding; competition with immobilised ligand; 1 µM): 92%

O=c1nc(-c2ccccn2)sc2ccccc12
remaining binding (cell-free assay; competition with immobilised ligand; 1 µM): 56%

c1cncc(-c2cccc(Nc3nccc(NC4CCCCC4)n3)c2)c1
remaining binding (binding; competition with immobilised ligand; 10 µM): 53%

CN(c1nccc(-c2cnn3ncccc23)n1)C1CC1
remaining binding (binding; 1 µM): 98%

COc1ncc2cc3ccccc3nc2c1C#N
remaining binding (cell-free assay; competition with immobilised ligand; 5 µM): 95%

N[C@H]1CCN(c2nccc(-c3cnn4ncccc34)n2)C1
remaining binding (binding; 1 µM): 84%

O=C(c1ccc(Nc2ncc(Cl)c(-c3cc4ccccc4s3)n2)cc1)N1CCC(N2CCCC2)CC1
remaining binding (binding; competition with immobilised ligand; 1 µM): 62%

F[C@@H]1CCN(c2nccc(-c3cnn4ncccc34)n2)C1
remaining binding (binding; 1 µM): 100%

CC(C)(O)c1cncc(-c2nc3ccc(F)cc3n2C2CC2)c1
remaining binding (cell-free assay; competition with immobilised ligand; 1 µM): 100%

COc1ccnn2ncc(-c3ccnc(N(C)C)n3)c12
remaining binding (binding; 1 µM): 100%

CC1=C(C#N)[C@@H](c2ccc3[nH]nc(C)c3c2)C(C#N)=C(c2ccc(Cl)cc2)N1
remaining binding (cell-free assay; competition with immobilised ligand; 1 µM): 98.5%

CN(C)c1nccc(-c2cnn3ncccc23)n1
remaining binding (binding; 1 µM): 29%

CC(=O)N1CCC(c2ccc(C(=O)NC(=N)N)cc2C(F)(F)F)CC1
remaining binding (cell-free assay; competition with immobilised ligand; 1 µM): 100%
